Values after ≈ are worked out from the molar mass of the structure shown.
Tests used:
[1] = tested on: Streptococcus pneumoniae; assay: Antibacterial activity against Streptococcus pneumoniae harboring mef(A) gene after overnight incubation by agar dilution method; type: functional
Summary of the method: (§1)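 Clinical isolates collected 1998–2008, with macrolide-resistance genes confirmed by PCR. MICs by agar dilution on Mueller-Hinton agar with 5% sheep blood. Inoculum 10^4 CFU/spot, incubated overnight at 35°C in ambient air. S. pneumoniae ATCC 49619 was the quality-control strain in every run.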

[2] = tested on: Streptococcus pneumoniae; assay: Antibacterial activity against Streptococcus pneumoniae harboring erm(B) and mef(A) gene after overnight incubation by agar dilution method; type: functional; summary of the method: as §1
[3] = tested on: Streptococcus pneumoniae; assay: Antibacterial activity against quinolone-susceptible Streptococcus pneumoniae after overnight incubation by agar dilution method; type: functional
Summary of the method: (§2)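 Agar dilution on Mueller-Hinton agar supplemented with 5% sheep blood. Inoculum 10^4 CFU/spot, incubated overnight at 35°C in ambient air. Test strains were clinical pneumococcal isolates. S. pneumoniae ATCC 49619 was included as the quality control strain in each run. MIC range, MIC50 and MIC90 were reported for each susceptibility category.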

[4] = tested on: Streptococcus pneumoniae; assay: Antibacterial activity against quinolone-resistant Streptococcus pneumoniae after overnight incubation by agar dilution method; type: functional; summary of the method: as §2
[5] = tested on: Streptococcus pneumoniae; assay: Antibacterial activity against macrolide-resistant Streptococcus pneumoniae harboring mef(A) gene after overnight incubation by agar dilution method; type: functional
Summary of the method: (§3)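 Agar dilution MICs on Mueller-Hinton agar with 5% sheep blood. Inoculum 10^4 CFU/spot, incubated overnight at 35°C in ambient air. Clinical S. pneumoniae or group A streptococcal isolates; resistance genotypes (erm(B), erm(A), mef(A)/mef(E)) were assigned by PCR. S. pneumoniae ATCC 49619 served as QC strain in each run. Range, MIC50 and MIC90 reported per phenotype group.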

[6] = tested on: Streptococcus pyogenes; assay: Antibacterial activity against macrolide-susceptible Streptococcus pyogenes after overnight incubation by agar dilution method; type: functional
Summary of the method: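 Agar dilution on Mueller-Hinton agar supplemented with 5% sheep blood, inoculum 10^4 CFU/spot, read after overnight incubation at 35°C in ambient air. Clinical isolates with defined genotypes; S. pneumoniae ATCC 49619 quality control strain included in each run. MIC50/MIC90 are MICs inhibiting 50% and 90% of isolates.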

[7] = tested on: Streptococcus pyogenes; assay: Antibacterial activity against Streptococcus pyogenes harboring erm(A) gene after overnight incubation by agar dilution method; type: functional; summary of the method: as §1
[8] = tested on: Streptococcus pyogenes; assay: Antibacterial activity against Streptococcus pyogenes harboring mutation in L4 ribosomal protein after overnight incubation by agar dilution method; type: functional; summary of the method: as §1
[9] = tested on: Streptococcus pyogenes; assay: Antibacterial activity against macrolide-resistant Streptococcus pyogenes harboring erm(B) gene after overnight incubation by agar dilution method; type: functional; summary of the method: as §3
[10] = tested on: Streptococcus pneumoniae; assay: Antibacterial activity against macrolide-susceptible Streptococcus pneumoniae 1077 after overnight incubation by agar dilution method; type: functional
[11] = tested on: Streptococcus pneumoniae; assay: Antibacterial activity against macrolide-susceptible Streptococcus pneumoniae 1077 after 43 passages and 10 compound-free subculturing by retest method; type: functional
[12] = tested on: Streptococcus pneumoniae; assay: Antibacterial activity against macrolide-resistant Streptococcus pneumoniae 1635 harboring erm(A) gene after 32 passages and 10 compound-free subculturing by retest method; type: functional
Summary of the method: (§4)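 Multistep selection by daily serial passage in subinhibitory drug concentrations. Medium was cation-adjusted Mueller-Hinton broth plus 5% lysed horse blood. Each day the next inoculum came from the tube 1–2 dilutions below the MIC whose turbidity matched the growth control, for up to 50 days. Clone MICs by CLSI macrodilution; identity to the parent confirmed by SmaI PFGE.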

[13] = tested on: Streptococcus pneumoniae; assay: Antibacterial activity against macrolide-resistant Streptococcus pneumoniae 1635 harboring erm(A) gene after 49 passages and 10 compound-free subculturing by retest method; type: functional; summary of the method: as §4
[14] = tested on: Streptococcus pneumoniae; assay: Antibacterial activity against macrolide-resistant Streptococcus pneumoniae 2686 harboring mutation in L4 ribosomal protein after 14 passages and 10 compound-free subculturing by retest method; type: functional
[15] = tested on: Streptococcus pneumoniae; assay: Antibacterial activity against macrolide-susceptible Streptococcus pneumoniae 7127 harboring S20N mutation in L4 ribosomal protein and A105V mutation in L22 ribosomal protein after 38 passages and 10 compound-free subculturing by retest method; type: functional
[16] = tested on: Streptococcus pneumoniae; assay: Antibacterial activity against macrolide-susceptible Streptococcus pneumoniae 7127 harboring S20N mutation in L4 ribosomal protein and A105V mutation in L22 ribosomal protein after 43 passages and 10 compound-free subculturing by retest method; type: functional
[17] = tested on: Streptococcus pneumoniae; assay: Antibacterial activity against macrolide-resistant Streptococcus pneumoniae 1635 harboring erm(A) gene after overnight incubation by agar dilution method; type: functional
[18] = tested on: Streptococcus pneumoniae; assay: Antibacterial activity against macrolide-resistant Streptococcus pneumoniae 3009 harboring mutation in 23S rRNA after overnight incubation by agar dilution method; type: functional
[19] = tested on: Streptococcus pyogenes; assay: Antibacterial activity against macrolide-susceptible Streptococcus pyogenes 2132 after overnight incubation by agar dilution method
[20] = tested on: Streptococcus pyogenes; assay: Antibacterial activity against macrolide-susceptible Streptococcus pyogenes 2132 after 28 passages and 10 compound-free subculturing by retest method
[21] = tested on: Streptococcus pyogenes; assay: Antibacterial activity against macrolide-resistant Streptococcus pyogenes 2368 harboring erm(B) gene after 6 passages and 10 compound-free subculturing by retest method
[22] = tested on: Streptococcus pyogenes; assay: Antibacterial activity against macrolide-resistant Streptococcus pyogenes 2094 harboring erm(A) gene after 5 passages and 10 compound-free subculturing by retest method
[23] = tested on: Streptococcus pyogenes; assay: Antibacterial activity against macrolide-resistant Streptococcus pyogenes 2094 harboring erm(A) gene after 6 passages and 10 compound-free subculturing by retest method
[24] = tested on: Streptococcus pyogenes; assay: Antibacterial activity against macrolide-resistant Streptococcus pyogenes 2094 harboring erm(A) gene after 22 passages and 10 compound-free subculturing by retest method
[25] = tested on: Streptococcus pyogenes; assay: Antibacterial activity against macrolide-resistant Streptococcus pyogenes 2094 harboring erm(A) gene after 34 passages and 10 compound-free subculturing by retest method
[26] = tested on: Streptococcus pyogenes; assay: Antibacterial activity against macrolide-resistant Streptococcus pyogenes 237 harboring mutation in L4 ribosomal protein after overnight incubation by agar dilution method
[27] = tested on: Streptococcus pyogenes; assay: Antibacterial activity against macrolide-resistant Streptococcus pyogenes 2011 harboring mef(A) gene after 50 passages following overnight incubation by agar dilution method
[28] = tested on: Streptococcus pyogenes; assay: Antibacterial activity against macrolide-resistant Streptococcus pyogenes 237 harboring mutation in L4 ribosomal protein after 20 passages and 10 compound-free subculturing by retest method
[29] = tested on: Streptococcus pyogenes; assay: Antibacterial activity against Streptococcus pyogenes harboring mef(A) gene after overnight incubation by agar dilution method; type: functional; summary of the method: as §1
[30] = tested on: Streptococcus pyogenes; assay: Antibacterial activity against macrolide-resistant Streptococcus pyogenes harboring mef(A) gene after overnight incubation by agar dilution method; type: functional; summary of the method: as §3
[31] = tested on: Streptococcus pneumoniae; assay: Antibacterial activity against macrolide-resistant Streptococcus pneumoniae 3665 harboring mef(A) gene after 14 passages and 10 compound-free subculturing by retest method; type: functional

CC[C@H]1OC(=O)[C@@](C)(F)C(=O)[C@H](C)[C@@H](O[C@@H]2O[C@H](C)C[C@H](N(C)C)[C@H]2O)[C@](C)(OC)C[C@@H](C)C(=O)[C@H](C)[C@H]2N(CCCCn3cc(-c4cccc(N)c4)nn3)C(=O)O[C@]12C [SOLITHROMYCIN]
MIC50 [1]: 0.03 µg/mL (≈ 0.0355 µM) | MIC90 [1]: 0.125 µg/mL (≈ 0.148 µM) | MIC50 [2]: 0.125 µg/mL (≈ 0.148 µM) | MIC90 [2]: 0.25 µg/mL (≈ 0.296 µM) | MIC50 [3]: 0.03 µg/mL (≈ 0.0355 µM) | MIC90 [3]: 0.25 µg/mL (≈ 0.296 µM) | MIC50 [4]: 0.008 µg/mL (≈ 0.00947 µM) | MIC90 [4]: 0.06 µg/mL (≈ 0.071 µM) | MIC50 [5]: 0.03 µg/mL (≈ 0.0355 µM) | MIC90 [5]: 0.125 µg/mL (≈ 0.148 µM) | MIC50 [6]: 0.015 µg/mL (≈ 0.0178 µM) | MIC90 [6]: 0.03 µg/mL (≈ 0.0355 µM) | MIC50 [7]: 0.03 µg/mL (≈ 0.0355 µM) | MIC90 [7]: 0.125 µg/mL (≈ 0.148 µM) | MIC [8]: 0.06 µg/mL (≈ 0.071 µM) | MIC50 [9]: 0.5 µg/mL (≈ 0.592 µM) | MIC90 [9]: 1 µg/mL (≈ 1.18 µM) | MIC [10]: 0.008 µg/mL (≈ 0.00947 µM) | MIC [11]: 0.06 µg/mL (≈ 0.071 µM) | MIC [12]: 0.125 µg/mL (≈ 0.148 µM) | MIC [13]: 0.008 µg/mL (≈ 0.00947 µM) | MIC [14]: 0.03 µg/mL (≈ 0.0355 µM) | MIC [15]: 0.008 µg/mL (≈ 0.00947 µM) | MIC [16]: 0.004 µg/mL (≈ 0.00473 µM) | MIC [17]: 0.008 µg/mL (≈ 0.00947 µM) | MIC [18]: 0.016 µg/mL (≈ 0.0189 µM) | MIC [19]: 0.008 µg/mL (≈ 0.00947 µM) | MIC [20]: 0.016 µg/mL (≈ 0.0189 µM) | MIC [21]: 0.5 µg/mL (≈ 0.592 µM) | MIC [22]: 0.016 µg/mL (≈ 0.0189 µM) | MIC [23]: 0.016 µg/mL (≈ 0.0189 µM) | MIC [24]: 0.03 µg/mL (≈ 0.0355 µM) | MIC [25]: 0.03 µg/mL (≈ 0.0355 µM) | MIC [26]: 0.03 µg/mL (≈ 0.0355 µM) | MIC [27]: 0.125 µg/mL (≈ 0.148 µM) | MIC [28]: 0.5 µg/mL (≈ 0.592 µM)

CC[C@H]1OC(=O)[C@H](C)C(=O)[C@H](C)[C@@H](O[C@@H]2O[C@H](C)C[C@H](N(C)C)[C@H]2O)[C@](C)(OC)C[C@@H](C)C(=O)[C@H](C)[C@H]2N(CCCCn3cnc(-c4cccnc4)c3)C(=O)O[C@]12C [TELITHROMYCIN]
MIC50 [1]: 0.125 µg/mL (≈ 0.154 µM) | MIC90 [1]: 0.25 µg/mL (≈ 0.308 µM) | MIC50 [2]: 0.5 µg/mL (≈ 0.616 µM) | MIC90 [2]: 1 µg/mL (≈ 1.23 µM) | MIC50 [3]: 0.125 µg/mL (≈ 0.154 µM) | MIC90 [3]: 0.5 µg/mL (≈ 0.616 µM) | MIC50 [4]: 0.03 µg/mL (≈ 0.0369 µM) | MIC90 [4]: 0.125 µg/mL (≈ 0.154 µM) | MIC50 [5]: 0.125 µg/mL (≈ 0.154 µM) | MIC90 [5]: 0.25 µg/mL (≈ 0.308 µM) | MIC50 [6]: 0.06 µg/mL (≈ 0.0739 µM) | MIC90 [6]: 0.06 µg/mL (≈ 0.0739 µM) | MIC50 [29]: 0.5 µg/mL (≈ 0.616 µM) | MIC90 [29]: 1 µg/mL (≈ 1.23 µM) | MIC50 [7]: 0.06 µg/mL (≈ 0.0739 µM) | MIC90 [7]: 0.125 µg/mL (≈ 0.154 µM) | MIC [8]: 0.06 µg/mL (≈ 0.0739 µM) | MIC50 [9]: 8 µg/mL (≈ 9.85 µM) | MIC90 [9]: 16 µg/mL (≈ 19.7 µM) | MIC50 [30]: 0.5 µg/mL (≈ 0.616 µM) | MIC90 [30]: 1 µg/mL (≈ 1.23 µM) | MIC [10]: 0.004 µg/mL (≈ 0.00493 µM) | MIC [11]: 0.06 µg/mL (≈ 0.0739 µM) | MIC [31]: 0.25 µg/mL (≈ 0.308 µM) | MIC ([31]; Streptococcus pneumoniae, 3665, read-out: MIC): 0.25 µg/mL (≈ 0.308 µM) | MIC [12]: 0.03 µg/mL (≈ 0.0369 µM) | MIC [13]: 0.016 µg/mL (≈ 0.0197 µM) | MIC [14]: 0.06 µg/mL (≈ 0.0739 µM) | MIC [15]: 0.03 µg/mL (≈ 0.0369 µM) | MIC [16]: 0.008 µg/mL (≈ 0.00985 µM) | MIC [17]: 0.004 µg/mL (≈ 0.00493 µM) | MIC [18]: 0.016 µg/mL (≈ 0.0197 µM) | MIC [19]: 0.008 µg/mL (≈ 0.00985 µM) | MIC [20]: 0.03 µg/mL (≈ 0.0369 µM) | MIC [21]: > 64 µg/mL | MIC [22]: 0.03 µg/mL (≈ 0.0369 µM) | MIC [23]: 0.03 µg/mL (≈ 0.0369 µM) | MIC [24]: 0.125 µg/mL (≈ 0.154 µM) | MIC [25]: 0.03 µg/mL (≈ 0.0369 µM) | MIC [26]: 0.06 µg/mL (≈ 0.0739 µM) | MIC [27]: 1 µg/mL (≈ 1.23 µM) | MIC [28]: 1 µg/mL (≈ 1.23 µM)

From ChEMBL document CHEMBL1240350, “In vitro activity of CEM-101 against Streptococcus pneumoniae and Streptococcus pyogenes with defined macrolide resistance mechanisms” (Antimicrob Agents Chemother, 2010)
